Compound activity: PubChem BioAssay, Sanford-Burnham Center for Chemical Genomics
SENP1 inh: blocks the human SENP1 SUMO protease catalytic domain; hit rate 0.21% among 360,000; inhibition, % at 10 µM; recombinant SENP1 catalytic domain, CyPet-SUMO1-YPet FRET cleavage; Q9P0U3; AID 624204;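 active = inhibition at least 30% at 10 µM, raw YFP signal under a set limit, fluorescence ratio 0.5 to 1.5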
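Assay system – human recombinant His6-tagged SENP1 catalytic domain enzyme · Input – SENP1 enzyme, 20 pM final · Buffer or medium – Tris pH 8 buffer plus EDTA, NaCl, BME, BSA, NP40, catalase · Schedule – 50 min reaction at room temperature · Technique – FRET read of cyan and yellow fluorescence · Control set – no-enzyme wells low, DMSO-plus-enzyme wells high control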
SENP6 block: inhibitors of human SENP6 protease. Q9GZR1. Recombinant SENP6 catalytic domain, aminoluciferin luminescence. inhibition, % at 10 µM. hit rate 1.8% among 330,000;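 active = inhibition above about 50% at the single tested dose, limit read from the data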
SENP8 block-1: blocks the human protease SENP8; Q96LD8; purified SENP8, Z-RLRGG-aminoluciferin cleavage, luminescence; inhibition, % at 10 µM; hit rate 1.2% among 330,000; AID 2540; in the data active = inhibition above about 50%
Target sequence (Q96LD8 whole entry, looked up): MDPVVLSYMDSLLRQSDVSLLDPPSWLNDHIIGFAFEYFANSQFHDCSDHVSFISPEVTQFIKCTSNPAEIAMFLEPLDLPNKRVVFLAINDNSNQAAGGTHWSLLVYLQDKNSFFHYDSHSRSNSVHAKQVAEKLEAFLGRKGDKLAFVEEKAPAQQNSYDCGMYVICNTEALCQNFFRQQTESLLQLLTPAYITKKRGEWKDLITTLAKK
SENP8 block-2: blocks human SENP8 cleavage of Nedd8 substrate | hit rate 0.64% among 360,000 | recombinant SENP8, Nedd8 substrate fluorescence | AID 602440 | inhibition, % at 20 µM; in the data active = inhibition mostly above about 40%, no sharp cut-off; inactive = mostly below about 27%
SENP7 block: blocks the human protease SENP7 | Q9BQF6 | recombinant SENP7, Z-RLRGG-aminoluciferin luminescence, 40 min | inhibition, % at 5 µM | hit rate 1.5% among 330,000 | AID 434973;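 active = inhibition above about 50% at the single test dose, limit read from the data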
Target sequence (Q9BQF6 706-1050 limits assumed): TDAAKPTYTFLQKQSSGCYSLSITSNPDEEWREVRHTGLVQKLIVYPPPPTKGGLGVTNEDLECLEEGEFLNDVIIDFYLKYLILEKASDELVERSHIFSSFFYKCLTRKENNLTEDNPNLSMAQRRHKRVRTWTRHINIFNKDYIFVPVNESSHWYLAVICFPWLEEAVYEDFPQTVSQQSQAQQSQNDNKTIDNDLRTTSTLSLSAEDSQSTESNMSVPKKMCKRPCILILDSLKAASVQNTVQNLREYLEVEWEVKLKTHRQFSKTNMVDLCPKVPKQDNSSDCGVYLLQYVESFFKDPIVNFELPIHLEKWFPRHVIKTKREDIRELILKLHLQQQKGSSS
Large screens that a line does not name were inactive. Rows were chosen to be rich in hits. Some 2.5% of all compounds tested hit in one or more screens of this group.

O=C(c1ccc(F)cc1)n1ccc(-c2cnc(-c3ccccc3)s2)n1	SENP6 block 54.6, SENP7 block 85.0
Cc1cc(C)c2nc(NNC(=O)c3cc(=O)c4ccccc4o3)sc2c1	SENP6 block 79.1, SENP8 block-1 63.5
O=C1C(NS(=O)(=O)c2ccc(Br)cc2)=C(N2CCCCC2)C(=O)c2ccccc21	SENP8 block-2 63.6
N#Cc1c(N)nc(SCc2ccncc2)c(C#N)c1-c1cccs1	none
COc1cc(/C=C2\SC(=S)N(NC(=O)c3ccncc3)C2=O)ccc1O	SENP1 inh 48.8
COC(=O)c1ccc(C2SCC(=O)N2Cc2ccccc2)cc1 (stereo not drawn)	none
N#Cc1ncccc1CCc1cccc(Cl)c1	none
CSC1=NC=C(C#N)C2=NC(c3c(Cl)cccc3Cl)NN12 (stereo not drawn)	SENP8 block-2 52 (no result: SENP6 block, SENP8 block-1, SENP7 block)
COc1ccc([C@@H]2C[C@H]3[C@@H](CN2S(=O)(=O)c2ccccc2)C(=O)C[C@@H](c2cccc(Cl)c2)N3S(=O)(=O)c2ccc(C)cc2)cc1	none (no result: SENP6 block, SENP8 block-1, SENP7 block)
CCn1cc(CN2CCC(n3nccc3NC(=O)CCOc3ccccc3)CC2)c(C)n1	none
O=[N+]([O-])c1cnc2nc(-c3ccncc3)nn2c1O	SENP6 block 98.9, SENP8 block-1 92.8, SENP7 block 96.5
CCOC(=O)c1sc(N2N=C(C)C(N=Nc3cccc(C)c3)C2=O)nc1C (stereo not drawn)	none
CC(/C=C/c1ccc(OCc2ccccc2)cc1)=N\O	SENP7 block 70
CCC(Oc1ccccc1)C(=O)NC1C(=O)N2C1SC(C)(C)C2C(=O)O (stereo not drawn)	SENP7 block 61.4
O=C(O)c1ccc(NC2=C(n3nnc4ccccc43)C(=O)c3ccccc3C2=O)cc1	SENP8 block-2 55
O=C1C(N2CCOCC2)=C(n2nnc3ccccc32)C(=O)c2ccccc21	SENP6 block 76.0, SENP8 block-1 74.1, SENP8 block-2 75.9
OC1=C(O)c2nc3cc(F)ccc3nc21	none
Oc1ccc2c(c1)OCC1(O)Cc3cc(O)c(O)cc3C21 (stereo not drawn)	SENP1 inh 30.9 (no result: SENP6 block, SENP8 block-1, SENP7 block)
COc1ccc(-c2noc(CNC(=O)CCN3C(=O)[C@H]4CC=CC[C@H]4C3=O)n2)cc1	none
O=C(COC(=O)c1ccc2c(c1[N+](=O)[O-])C(=O)c1ccccc1C2=O)NC1CC1	SENP8 block-2 34.2
COc1cc(C=NNc2ccc(S(=O)(=O)Nc3ccccc3C(=O)O)cc2[N+](=O)[O-])ccc1O	SENP8 block-2 45.8
Cc1nc2c(nc1C)C(=O)c1ccccc1C2=O	SENP8 block-2 64.9 (no result: SENP6 block, SENP8 block-1, SENP7 block)
O=C1c2cccc(Cl)c2C(=O)c2c1cccc2N1CCCC1	SENP8 block-2 74
N#C/C(=C(/O)COc1ccc(Cl)cc1)c1nc2ccccc2s1	SENP6 block 93, SENP8 block-1 81
COc1ccc(SCC(O)Cn2c3ccccc3c3ccccc32)c(OC)c1 (stereo not drawn)	none (no result: SENP6 block, SENP8 block-1, SENP7 block)
CN(C)c1ccc(/C=N/NC(=O)c2ccc3c(c2)OCO3)cc1	none
O=C(Nc1ccc(-c2cn3ccccc3n2)cc1)c1cccs1	SENP7 block 52.2
CCO[C@@H]1OC(C(=O)N2CCCCCCC2)=C[C@H](c2ccc3c(c2)OCO3)[C@H]1CCCO	none
CC(=O)Nn1cc2c(c1-c1ccccc1)c(=O)n(C)c(=O)n2C	none
Nc1ccn(C2OC(COP(=O)(O)O)C(O)C2O)c(=O)n1 (stereo not drawn)	none (no result: SENP6 block, SENP8 block-1, SENP7 block)
COC(=O)Cc1[nH]n(-c2nc3ccccc3s2)c(=O)c1C(C)=O	none
CC(=O)c1sc(NC(=O)c2ccco2)nc1-c1ccccc1	none
O=C1C(=Cc2cccn2-c2ccc(O)cc2)C(=O)c2ccccc21	SENP8 block-2 27.9
CCCCNc1ccc2nsnc2c1[N+](=O)[O-]	SENP6 block 67
COc1cc(OC)cc(-c2nc(-c3cccs3)no2)c1	none
CN1CCN(c2ccc(NC(=O)c3ccc(Br)o3)cc2)CC1	SENP6 block 57
Nc1cc(=O)[nH]c(=O)n1CCc1ccccc1	none
O=C(Nc1ccccc1F)Oc1cccc(OC(=O)Nc2ccccc2F)c1	SENP6 block 69.2, SENP8 block-1 63.9, SENP7 block 73.1
CC1=C(C(=O)N2CCCCCC2)CC(CC(=O)NCCN2CCOCC2)C(=O)N1CCC1=CCCCC1 (stereo not drawn)	none (no result: SENP6 block, SENP8 block-1, SENP7 block)
O=C1C=C(O)c2c(O)cc(O)c(O)c2C1=O	SENP8 block-2 46.8
CC1=NN(c2ccccc2)C(=O)/C1=C\c1cc(C)n(-c2cccnc2)c1C	SENP8 block-2 41.8
CSc1cccc(NC(=O)CCNS(=O)(=O)c2ccc3[nH]c(=O)oc3c2)c1	none
CC1(C)Oc2c(ccc(O)c2CN2CCOCC2)C2=C1CCCC2	none (no result: SENP6 block, SENP8 block-1, SENP7 block)
[O-]/C(=C(\C(=S)Nc1cccc2ccccc12)[n+]1ccccc1)c1ccc(OC(F)F)cc1	none (no result: SENP6 block, SENP8 block-1, SENP7 block)
O=c1[nH]c2ccccc2cc1-c1noc(-c2cccnc2)n1	none
Cc1cccc(-c2cc3c(N=O)c4ccccc4c-3n[nH]2)c1	SENP6 block 96.2, SENP7 block 99.5
COc1ccc(OC)c(S(=O)(=O)Nc2cccc3ccccc23)c1	none
NC1=NC(c2ccccc2)N=C(Nc2ccccc2)N1 (stereo not drawn)	none (no result: SENP1 inh, SENP8 block-2)
O=C1OCc2ccc([N+](=O)[O-])cc21	none (no result: SENP6 block, SENP8 block-1, SENP7 block)
Cc1cc(NC(=O)c2cc3cccc([N+](=O)[O-])c3[nH]2)ccc1F	SENP6 block 72.9, SENP8 block-1 61.4, SENP7 block 77.1
CN=c1scc(-c2ccccc2F)n1/N=C/c1ccc(O)c(O)c1O	SENP8 block-2 43 (no result: SENP6 block, SENP8 block-1, SENP7 block)
COC(=O)c1ccccc1NC(=O)COC(=O)c1ccccc1N=Nc1ccc(N(C)C)cc1	SENP8 block-2 42
O=C(Cn1nnc(-c2ccccc2)n1)N/N=C/c1cccc([N+](=O)[O-])c1O	SENP8 block-2 27.2
CCCc1ccc(C(=O)NC(=O)c2ccccc2O)cc1	SENP6 block 73, SENP8 block-1 62
CC(CCC(C)C(C)(C)C)[C@@H]1CC[C@H]2C3C[C@H](OS(O)(=S)=S)[C@H]4C[C@H](OS(O)(=S)=S)[C@@H](OS(O)(=S)=S)C[C@]4(C)[C@H]3CC[C@]12C (stereo partly drawn) (tested in a mixture with another compound)	SENP8 block-1 54
O=C(Nc1ccc(O)c(C(=O)O)c1)Oc1ccccc1	SENP6 block 76, SENP8 block-1 60, SENP7 block 56
CCOC(=O)c1ccc(N=Nc2c(C)c(C#N)c(O)[nH]c2=O)cc1	SENP6 block 92, SENP8 block-1 94, SENP7 block 98
CCOC(=O)N=Nc1c2ccccc2c2nc3no[nH]c3nc12	SENP6 block 61.8, SENP8 block-2 94.5
COc1ccccc1CCN=C(N)NS(=O)(=O)c1ccccc1F	none
COC(=O)c1sccc1NC(=O)c1cc2c(s1)CCCC2	SENP7 block 55.5
COc1cc(/C=N/NS(=O)(=O)c2ccc(C)c([N+](=O)[O-])c2)cc([N+](=O)[O-])c1O	SENP8 block-2 41
CCc1ccc2c(c1)c(N=NC1=NC(=O)CS1)c(O)n2C	SENP8 block-2 40.1
CCOC(=O)N1CCN(C2=C(NS(=O)(=O)c3ccc(NC(C)=O)cc3)C(=O)c3ccccc3C2=O)CC1	SENP8 block-2 73.2
